Compound activity as filed in PubChem.
Sampled rows, rich in hits. Any-hit rate of the full collection: about 3.9%.
TMEM16A inh: inhibitors of mouse TMEM16A calcium-activated chloride channel | HEK293 TMEM16A/YFP iodide influx fluorescence, ionomycin | AID 588511 | 1.2% of 310,000 active | normalized B-score (activity score, 25-100; higher = stronger inhibition) at 10 µM;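 active means ratio plate-corrected score three or more library SD toward inhibition, starting fluorescence score within five deviations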;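 further: score derived from kinetic fluorescence span divided by baseline fluorescence per well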
Target sequence (Q8BHY3 whole entry, looked up): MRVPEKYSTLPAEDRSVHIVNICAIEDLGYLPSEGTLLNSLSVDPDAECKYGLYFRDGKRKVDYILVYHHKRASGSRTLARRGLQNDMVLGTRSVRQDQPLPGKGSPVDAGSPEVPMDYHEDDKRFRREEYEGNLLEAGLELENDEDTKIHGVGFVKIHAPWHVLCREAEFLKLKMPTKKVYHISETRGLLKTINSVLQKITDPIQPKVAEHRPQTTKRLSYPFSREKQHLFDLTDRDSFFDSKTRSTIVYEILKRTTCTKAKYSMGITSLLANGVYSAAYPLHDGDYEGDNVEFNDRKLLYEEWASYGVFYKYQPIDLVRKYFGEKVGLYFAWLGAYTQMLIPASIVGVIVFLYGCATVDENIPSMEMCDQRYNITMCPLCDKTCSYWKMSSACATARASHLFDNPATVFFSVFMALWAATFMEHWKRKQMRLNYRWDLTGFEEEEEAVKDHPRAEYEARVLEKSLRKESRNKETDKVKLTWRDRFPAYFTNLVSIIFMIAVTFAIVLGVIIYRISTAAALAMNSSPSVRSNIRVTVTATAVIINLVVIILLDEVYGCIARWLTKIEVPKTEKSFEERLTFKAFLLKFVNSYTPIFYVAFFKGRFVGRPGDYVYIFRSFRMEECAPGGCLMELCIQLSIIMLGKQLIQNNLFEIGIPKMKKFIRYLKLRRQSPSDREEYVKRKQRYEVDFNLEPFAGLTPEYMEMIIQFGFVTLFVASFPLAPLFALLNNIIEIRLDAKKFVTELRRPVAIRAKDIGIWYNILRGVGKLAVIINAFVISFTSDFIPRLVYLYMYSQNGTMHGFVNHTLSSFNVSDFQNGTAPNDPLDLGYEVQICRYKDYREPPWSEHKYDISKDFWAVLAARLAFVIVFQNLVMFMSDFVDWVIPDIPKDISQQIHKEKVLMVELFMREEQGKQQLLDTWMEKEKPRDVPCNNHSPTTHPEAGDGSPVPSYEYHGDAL
TAAR1 antagonist: antagonists of human TAAR1 | inhibition, % at 3 µM | CHO RD-HGA16 TAAR1, Fluo-8 calcium fluorescence, antagonist | AID 624466 | 1.5% of 360,000 active | Q96RJ0;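 active means inhibition above a per-plate cutoff, the mean inhibition of test compounds on that plate plus 3 SD, cut at about 49% in these data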;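 further: 0% = DMSO plus EC80 beta-PEA response and 100% = DMSO alone without agonist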
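Test system: CHO RD-HGA16 cells bearing hTAAR1 | Reagent: β-PEA, EC80 | Compound dosing: 3 µM, single point | Schedule: Dye loading 75 min at 37 °C, then 30 min room temperature | Signal: Calcium fluorescence with Fluo-8 | Evaluation: Percent inhibition of PEA-evoked calcium signal, max/basal emission ratio | Control set: DMSO-only wells and EC80 β-PEA-stimulated wells | Repeats: Singlicate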
TAAR1 ag: agonists of human TAAR1. activation, % at 3 µM. 0.99% of 360,000 active. AID 624467. CHO RD-HGA16 TAAR1, Fluo-8 calcium fluorescence; vehicle wells 0%, saturating PEA agonist 100%. Q96RJ0;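 active means activation above the mean activation of all test compounds in the run plus 3 SD, cut at about 38% in these data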
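Repeats: no replicates (n 1) | Material: CHO-derived RD-HGA16 cells with stable Gα16 and human TAAR1 | Technique: Kinetic Fluo-8 calcium fluorescence | Schedule: 17-24 h seeding, 75 min 37 °C dye, 30 min RT | Evaluation: % activation from peak over basal fluorescence ratio, DMSO-to-PEA scaled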
CRFBP-R2 block: blocks CRF-induced signaling of the CRF-BP/CRF-R2 complex. HEK293 CRF-R2/CRF-BP, CRF-induced calcium fluorescence. 0.59% of 350,000 active. inhibition, % at 11.8 µM;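 active means inhibition of the ligand-induced calcium signal above about 50% at the single tested concentration, limit read from the data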
ANO1 activ: mouse TMEM16A channel activation, primary screen | HEK293 TMEM16A/YFP-H148Q/I152L, iodide quench fluorescence; active compounds read low | Q8BHY3 | 0.3% of 340,000 active | B-score at 10 µM | AID 623877;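 active means fluorescence-ratio B-score plate-corrected deviation score at least 3 library SD below zero, with starting fluorescence score within 5 deviations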;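 further: channel opened by trigger with iodide after compound preincubation; score built on the fluorescence ratio of max minus min over baseline; more negative score means more quench and so TMEM16A activation or potentiation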
CRFR2-BP ag: agonists of human CRF-binding protein/CRF-R2 receptor complex. HEK293 CRF-R2/CRF-BP, calcium dye fluorescence (FLIPR); percent of saturating CRF peptide response. activation, % at 13.2 µM. 0.46% of 350,000 active. AID 588473;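 active means activation of at least 50%, plus an integration ratio under a set limit after plate pattern correction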;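 further: plate controls were neutral control wells without compound for no effect and CRF at EC100 for full effect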
TAAR1 ag confirm: confirmation of human TAAR1 agonists. shares compounds with TAAR1 ag. CHO RD-HGA16 TAAR1, Fluo-8 calcium fluorescence; scaled: DMSO 0%, maximal phenethylamine 100%. activation, % at 3 µM. 82% of 2,400 active. AID 651783;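 active means activation above a cutoff set at the run's mean compound activation plus 3 SD, cut at about 39% in these data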
Ga16 nonsel ag: counter-screen for TAAR1 agonists: nonselective agonists in parental cells. shares compounds with TAAR1 ag. CHO-Ga16 parental, Fluo-8 calcium fluorescence; normalized to maximal ATP response, DMSO zero. activation, % at 3 µM. 50% of 2,400 active;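 active means activation above the run cutoff, the mean activation over all tested wells plus 3 SD, cut at about 12% in these data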;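 further: 0% = DMSO wells and 100% = maximal ATP response on the peak over basal ratio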
TAAR1 desens: human TAAR1 agonist that also desensitizes the receptor; 46% of 2,400 active; AID 651951; shares compounds with TAAR1 ag; CHO RD-HGA16 hTAAR1, Fluo-8 calcium, beta-PEA response inhibition; inhibition, % at 3 µM;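 active means inhibition above the run cutoff, the mean inhibition of all test compounds plus 3 SD, cut at about 49% in these data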;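 further: beta-PEA stimulus applied at its EC80; loss of beta-PEA calcium signal after compound pretreatment read as receptor desensitization; 0% = DMSO with beta-PEA at EC80 and 100% = DMSO alone without agonist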
Ga16 antag count: nonselective Ga16 antagonism, counter-screen; 39% of 2,400 active; AID 651952; inhibition, % at 3 µM; CHO-Ga16 ATP-induced calcium, Fluo-8 fluorescence; shares compounds with TAAR1 ag;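 active means inhibition above the plate's mean compound inhibition plus 3 SD, computed per plate, cut at about 22% in these data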;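 further: 0% = EC80 ATP with DMSO and 100% = DMSO wells without ATP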
Active calls of the source: *; i = inactive; / = no result given.

SMILES | TMEM16A inh | TAAR1 antagonist | TAAR1 ag | CRFBP-R2 block | ANO1 activ | CRFR2-BP ag | TAAR1 ag confirm | Ga16 nonsel ag | TAAR1 desens | Ga16 antag count
CCC(CO)Oc1cc(NCc2cccc(O)c2)c2ncn(C(C)C)c2c1 (stereo unspecified) | / | 4 | 8 | 1 | i | -2 | / | / | / | /
CN(C(=O)CSc1nnc(C2CC2)n1-c1ccccc1)C1CCS(=O)(=O)C1 (stereo unspecified) | / | -7 | -2 | 2 | i | -1 | / | / | / | /
Cc1ccc(S(=O)(=O)Nc2ccc(N(C)S(=O)(=O)c3ccc(C)cc3)cc2)cc1 | i | 25 | 52* | -9 | i | -6 | 45* | 19* | 33 | 21
N=c1c2c(-c3ccccc3)c(-c3ccccc3)n(Cc3ccccc3)c2ncn1CCCn1ccnc1 | i | -19 | 61* | -17 | i | -2 | 49* | 15* | 10 | 13
Cn1sc2ccccc2c1=O | / | -3 | 46* | 6 | / | -1 | 37 | 26* | 20 | 11
Brc1ccc(C2C3=C(Nc4ncnn42)c2ccccc2OC3c2ccncc2)cc1 (stereo unspecified) | i | 19 | 43* | -136 | i | 2 | 12 | 6 | 3 | 13
O=C(NC(=S)NNC(=O)c1ccccc1O)c1ccccc1 | i | 29 | 66* | -6 | i | 15 | 76* | 66* | 24 | 21
CC(C)(C)CN1CCNC(=O)C1CC(=O)NCCc1ccccc1F (stereo unspecified) | i | / | / | -9 | i | 1 | / | 2 | / | 5
FC(F)(F)c1cc(CCN2CCNC[C@H]2Cc2cccc3ccccc23)cc(C(F)(F)F)c1 | i | 95* | 84* | -17 | -9.7* | 12 | 51* | 28* | 40 | 40*
COC(=O)c1cc(NC(=O)c2ccccc2)c(=O)oc1/C=C/Nc1ccc(Oc2ccccc2)cc1 | / | 68* | 50* | -167 | i | 138* | 62* | 73* | 85* | 87*
CCOC(=O)C1CCN(S(=O)(=O)c2cc(C(=O)N3CCCCC3)ccc2OC)CC1 | i | -6 | 5 | -9 | i | -3 | / | / | / | /
COc1ccc(/C=N/NS(=O)(=O)c2ccccc2)cc1OS(=O)(=O)c1ccccc1 | i | 1 | 10 | -24 | i | -1 | / | / | / | /
O=C(CSc1nncc2ccccc12)Nc1ccc(C(=O)O)cc1 | i | 0 | 2 | 18 | i | -1 | / | / | / | /
C[C@@H]1CN([C@H](C)CO)C(=O)CCCn2nncc2CO[C@@H]1CN(C)C(=O)c1ccc(N2CCN(C)CC2)cc1 | / | -12 | 1 | 14 | / | 2 | / | / | / | /
COC(=O)c1cccc(NC(=O)CCc2c(C)noc2C)c1 | / | -35 | 5 | -2 | i | -1 | / | / | / | /
Cc1cccc(-c2ocnc2C(=O)N2CCN(C(=O)c3cccs3)CC2)c1 | i | 7 | -5 | -2 | i | 0 | / | / | / | /
CC(C)COP(=O)(OCC(C)C)C(Nc1ccccc1)c1ccc(F)cc1 (stereo unspecified) | i | 32 | 3 | -44 | i | -1 | / | / | / | /
CC1(C)CC(=O)/C(=C(/O)Cc2ccccc2)C(=NCCc2ccccc2)C1 | i | -3 | 56* | 14 | i | 0 | 71* | 0 | 47 | 2
Cc1ccc(C(=O)NC(=S)NNC(=O)c2ccccc2)cc1 | i | 102* | 153* | 34 | i | 121* | 123* | 98* | 97* | 69*
COc1ccc(C23CC4CC(CC(C4)C2)C3)cc1C(=O)NCCN(C)C | i | 3 | 46* | -11 | i | 0 | 54* | 21* | 22 | 13
CC(C)(CNC(=O)c1ccc(S(=O)(=O)Nc2ccc(Cl)cc2)cc1)N1CCOCC1 | / | 21 | 65* | -33 | i | 26 | 45* | 19* | 28 | 23*
FC(F)(F)c1cccc(Cc2noc(CN3CCCC(OCc4ccccn4)C3)n2)c1 (stereo unspecified) | i | -23 | 3 | -1 | i | -2 | / | / | / | /
N=C(N)SCc1ccc(Cl)cc1Cl | i | 32 | 58* | -7 | i | 0 | 87* | 19* | 60* | 15
COc1ccc(NC(=O)Cn2nnc(-c3ccccc3F)n2)cc1Cl | i | 38 | 57* | 0 | i | 3 | 19 | 2 | 9 | 18
CCN(CC)S(=O)(=O)c1ccc(N2CCCCC2)c(NC(=O)/C(C#N)=C/c2ccc(OC)cc2)c1 | i | 10 | 0 | 14 | i | 2 | / | / | / | /
SMILES | TMEM16A inh | TAAR1 antagonist | TAAR1 ag | CRFBP-R2 block | ANO1 activ | CRFR2-BP ag | TAAR1 ag confirm | Ga16 nonsel ag | TAAR1 desens | Ga16 antag count
O=C(Cc1c(F)c(F)c(F)c(F)c1F)Nc1nc(-c2ccccc2)cs1 | i | 47 | 54* | -6 | i | 2 | 83* | 33* | 69* | 30*
O=C(CN(Cc1ccccc1)C(=O)c1csnn1)NCCc1ccccc1 | i | 25 | 75* | 3 | i | -1 | 68* | 6 | 34 | 12
O=C(CSc1nc2ccccc2c(=O)n1Cc1ccccc1)NCc1ccco1 | i | 79* | 75* | -30 | i | 0 | 78* | 47* | 65* | 38*
Cc1nnc(NC(=O)c2sc3ccccc3c2Cl)s1 | i | -1 | 10 | -18 | i | 0 | / | / | / | /
Cc1nc(Nc2ccccc2)sc1-c1ccccc1 | i | -8 | -1 | -60 | i | -2 | / | / | / | /
O=c1c2cnn(-c3ccc(F)cc3)c2ncn1Cc1ccccc1 | i | 50* | 43* | 35 | i | -2 | 4 | 4 | 6 | 12
C/C(=N\NC(=O)C1CC1)c1cccs1 | i | -6 | 6 | -16 | i | 3 | / | / | / | /
CCc1ccc(NC(=O)CSc2nc3ncc(Br)cc3[nH]2)cc1 | i | 2 | 4 | -9 | i | 1 | / | / | / | /
CCSC1=NSC2=NC(=O)/C(=C\c3coc4ccccc4c3=O)C(=N)N12 | i | 108* | 252* | -177 | i | 185* | 204* | 279* | 103* | 99*
CCCOc1ccc(-c2c(C(=O)N/N=C/c3ccc(OCC)cc3)nnn2-c2nonc2N)cc1 | i | -25 | 16 | -35 | i | 1 | / | / | / | /
